{"data": "Measurements pooled from the literature", "note": "Each line is one published result; the experiments were not run side by side."}
{"SMILES": "O=c1c2ccc(Oc3ccc(OC(F)(F)F)cc3)cc2[nH]c2ccc(Cl)c(F)c12", "test": "metabolic stability", "test system": "human, liver microsomes", "conditions": "1 µM, pH 7.4", "quantity": "microsomal CLint", "result": "9.02 µL/min/mg"}
{"SMILES": "C[C@H]1CN(c2ccc(C3CCC(=O)NC3=O)cc2F)CCN1CC12CCC(NS(=O)(=O)c3ccc(Nc4ncc(C(F)(F)F)c(N5CCC[C@](C)(O)C5)n4)c(F)c3)(CC1)CO2 (stereo partly drawn)", "test": "metabolic stability", "test system": "human, liver microsomes", "conditions": "1 µM", "quantity": "scaled CLint", "result": "22 mL/min/kg"}
{"SMILES": "CC1(C)NC(=O)N(c2cc(C(F)(F)F)c(F)cc2C#N)C1=O", "test": "HPLC", "conditions": "pH 7.4", "quantity": "chromatographic logD", "result": 2.8}
{"SMILES": "CN1CCN(c2cccc(-c3ccc4ncnc(Nc5ccc(Cl)c(Cl)c5)c4c3)c2)CC1", "test": "shake flask", "test system": "aqueous buffer", "conditions": "pH 7.4", "quantity": "logD", "result": "> 4.1"}
{"SMILES": "C[C@H]1CN(CC2CCN(c3ccc(C4CCC(=O)NC4=O)cc3F)CC2)CC[C@H]1NS(=O)(=O)c1ccc(Nc2ncc(C(F)(F)F)c(N3CCC[C@](C)(O)C3)n2)c(F)c1 (stereo partly drawn)", "test": "metabolic stability", "test system": "human, liver microsomes", "conditions": "1 µM", "quantity": "scaled CLint", "result": "23 mL/min/kg"}
{"SMILES": "O=c1c2c([nH]c3ccc(F)c(Oc4ccc(OC(F)(F)F)cc4)c13)CCCC2", "test": "metabolic stability", "test system": "human, liver microsomes", "conditions": "1 µM, pH 7.4", "quantity": "microsomal CLint", "result": "92.7 µL/min/mg"}
{"SMILES": "c1cc(-c2ccc3ncnc(Nc4ncco4)c3c2)cc(N2CC3CCC(C2)O3)c1", "test": "shake flask", "test system": "aqueous buffer", "conditions": "pH 7.4", "quantity": "logD", "result": "> 3.6"}
{"SMILES": "Cc1cc(S(=O)(=O)NC2CC(N3CCN(CC4CCN(c5ccc6c(c5F)n(C)c(=O)n6C5CCC(=O)NC5=O)CC4)CC3)C2)ccc1Nc1ncc(C(F)(F)F)c(N2CCCC(C)(O)C2)n1 (stereo not drawn)", "test": "metabolic stability", "test system": "rat, liver microsomes", "conditions": "1 µM", "quantity": "scaled CLint", "result": "< 21 mL/min/kg"}
{"SMILES": "CC(C)C[C@H](NC(=O)[C@H](CC(C)C)NC(=O)[C@H](Cc1c[nH]c2ccccc12)NC(=O)[C@H](CCC(=O)O)NC(=O)[C@@H](NC(=O)[C@H](Cc1ccccc1)NC(=O)[C@H](CCC(=O)O)NC(=O)[C@H](CCCCNC(=O)COCCOCCNC(=O)COCCOCCNC(=O)CC[C@H](NC(=O)CCCCCCCCCCCCCCCCCCC(=O)O)C(=O)O)NC(=O)[C@H](C)NC(=O)[C@H](CCCCN)NC(=O)[C@H](CCCCN)NC(=O)[C@H](CCC(=O)O)NC(=O)[C@H](CC(=O)O)NC(=O)[C@H](CC(C)C)NC(=O)[C@H](Cc1ccc(O)cc1)NC(=O)[C@H](CCCCN)NC(=O)[C@H](CO)NC(=O)[C@H](Cc1ccc(O)cc1)NC(=O)[C@H](CC(=O)O)NC(=O)[C@H](CO)NC(=O)[C@@H](NC(=O)[C@H](Cc1ccccc1)NC(=O)[C@@H](NC(=O)CNC(=O)[C@H](CCC(N)=O)NC(=O)C(C)(C)NC(=O)[C@@H](N)Cc1c[nH]cn1)[C@@H](C)O)[C@@H](C)O)C(C)C)C(=O)N[C@@H](CCC(=O)O)C(=O)NCC(=O)NCC(=O)N1CCC[C@H]1C(=O)N[C@@H](CO)C(=O)N[C@@H](CO)C(=O)NCC(N)=O", "test system": "human, plasma", "conditions": "subcutaneous, 16 mg, multiple doses, patients", "quantity": "CL/F", "result": "0.5 mL/min"}
{"SMILES": "O=C(NCc1nc(-c2ccc(C(F)(F)F)cc2)cs1)[C@H]1CCCN(C(=O)COCCN2CCCC2)C1", "test": "metabolic stability", "test system": "human, liver microsomes", "conditions": "0.5 µM", "quantity": "microsomal CLint", "result": "14 µL/min/mg"}
{"SMILES": "c1cc(-c2ccc3ncnc(Nc4ncco4)c3c2)nc(N2CCOCC2)c1", "test": "shake flask", "test system": "aqueous buffer", "conditions": "pH 7.4", "quantity": "logD", "result": 3.1}
{"SMILES": "CCOCC(=O)N1CC[C@@H](C)[C@H](C(=O)NCc2nc(-c3ccc(C)nc3)cs2)C1 (racemic)", "test": "metabolic stability", "test system": "male Sprague-Dawley rat, liver microsomes", "conditions": "0.5 µM", "quantity": "microsomal CLint", "result": "53 µL/min/mg"}
{"SMILES": "CC1(C)NC(=O)N(c2ccc(F)c(Br)c2)C1=O", "test": "HPLC", "conditions": "pH 7.4", "quantity": "chromatographic logD", "result": 2.4}
{"SMILES": "C[C@]1(O)CCCN(c2nc(Nc3ccc(S(=O)(=O)N[C@@H]4CCN(CC5CCN(c6ccc(C7CCC(=O)NC7=O)cc6F)CC5)C[C@H]4F)cc3F)ncc2C(F)(F)F)C1 (stereo partly drawn)", "test": "metabolic stability", "test system": "human, liver microsomes", "conditions": "1 µM", "quantity": "scaled CLint", "result": "22 mL/min/kg"}
{"SMILES": "CN1CCN(c2cccc(-c3ccc4ncnc(Nc5ncco5)c4c3)c2)CC1", "test": "shake flask", "test system": "aqueous buffer", "conditions": "pH 7.4", "quantity": "logD", "result": 3.3}
{"SMILES": "O=C1NC2(CCS(=O)(=O)CC2)C(=O)N1c1ccc(F)c(C(F)(F)F)c1", "test": "HPLC", "conditions": "pH 7.4", "quantity": "chromatographic logD", "result": 2.6}
{"SMILES": "Cc1ccc(-c2csc(CNC(=O)[C@H]3CCCN(C(=O)[C@H]4CCC(C)(C)O4)[C@H]3C)n2)cn1", "test": "metabolic stability", "test system": "male Sprague-Dawley rat, liver microsomes", "conditions": "0.5 µM", "quantity": "microsomal CLint", "result": "197 µL/min/mg"}
{"SMILES": "O=c1c2c([nH]c3c(Oc4ccc(OC(F)(F)F)cc4)cccc13)CCCC2", "test": "metabolic stability", "test system": "human, liver microsomes", "conditions": "1 µM, pH 7.4", "quantity": "microsomal CLint", "result": "21 µL/min/mg"}
{"SMILES": "Cc1cc(S(=O)(=O)N[C@H]2CC[C@H](CN3CCN(c4cccc(NC5CCC(=O)NC5=O)c4)CC3)CC2)ccc1Nc1ncc(C(F)(F)F)c(N2CCC[C@](C)(O)C2)n1 (stereo partly drawn)", "test": "metabolic stability", "test system": "rat, liver microsomes", "conditions": "1 µM", "quantity": "scaled CLint", "result": "< 21 mL/min/kg"}
{"SMILES": "COc1ccc2c(c1)CN(C(=O)CCN1CCC(Cc3ccccc3)CC1)CC[S@@+]2[O-]", "test system": "male human, plasma", "conditions": "intravenous, 0.01 mg/kg, healthy volunteers", "quantity": "clearance", "result": "235 mL/min"}
{"SMILES": "CCONC(=O)N1CCC[C@H](C(=O)N[C@H](C)c2nc(-c3ccc(C#N)cc3)cs2)C1", "test": "metabolic stability", "test system": "male Sprague-Dawley rat, liver microsomes", "conditions": "0.5 µM", "quantity": "microsomal CLint", "result": "29 µL/min/mg"}
{"SMILES": "CC1(C)NC(=O)N(c2ccc(F)c(S(C)(=O)=O)c2)C1=O", "test": "HPLC", "conditions": "pH 7.4", "quantity": "chromatographic logD", "result": 1.2}
{"SMILES": "Cc1cc(S(=O)(=O)N[C@H]2CC[C@H](N3CCN(CC4CCN(c5cccc6c5n(C)c(=O)n6C5CCC(=O)NC5=O)CC4)CC3)CC2)ccc1Nc1ncc(C(F)(F)F)c(N2CCC[C@](C)(O)C2)n1 (stereo partly drawn)", "test": "metabolic stability", "test system": "human, liver microsomes", "conditions": "1 µM", "quantity": "scaled CLint", "result": "33 mL/min/kg"}
{"SMILES": "CC1(C)NC(=O)N(c2ccc(F)c(OC(F)(F)F)c2)C1=O", "test": "HPLC", "conditions": "pH 7.4", "quantity": "chromatographic logD", "result": 2.9}
{"SMILES": "CCN(CC)CCCOc1ccc2c(=O)c3c([nH]c2c1)CCCC3", "test": "metabolic stability", "test system": "human, liver microsomes", "conditions": "1 µM, pH 7.4", "quantity": "microsomal CLint", "result": "5.53 µL/min/mg"}
{"SMILES": "OC[C@H]1O[C@@H](c2cc(Cc3ccc(C4CC4)cc3)c(Cl)c3c2CCO3)[C@H](O)[C@@H](O)[C@@H]1O", "test system": "human, plasma", "conditions": "oral, 0.3 mg, single dose, fasted", "quantity": "CL/F", "result": "157 mL/min"}
{"SMILES": "CC(C)(N)COCC(=O)N1CCC[C@H](C(=O)NCc2nc(-c3ccc(C(F)(F)F)cc3)cs2)C1", "test": "metabolic stability", "test system": "male Sprague-Dawley rat, hepatocytes", "conditions": "0.5 µM", "quantity": "scaled CLint", "result": "21 mL/min/kg"}
{"SMILES": "Cc1cc(S(=O)(=O)NC2CC(N3CC[C@@H](OC4CN(c5cccc6c5n(C)c(=O)n6C5CCC(=O)NC5=O)C4)[C@H](F)C3)C2)ccc1Nc1ncc(C(F)(F)F)c(N2CCC[C@](C)(O)C2)n1 (stereo partly drawn)", "test": "metabolic stability", "test system": "rat, liver microsomes", "conditions": "1 µM", "quantity": "scaled CLint", "result": "23 mL/min/kg"}
{"SMILES": "COCC(=O)N1CCC[C@H](C(=O)NCc2nc(-c3ccccc3)cs2)C1", "test": "metabolic stability", "test system": "male Sprague-Dawley rat, liver microsomes", "conditions": "0.5 µM", "quantity": "microsomal CLint", "result": "19 µL/min/mg"}
{"SMILES": "CC1(C)NC(=O)N(c2ccc(F)c(F)c2)C1=O", "test": "HPLC", "conditions": "pH 7.4", "quantity": "chromatographic logD", "result": 1.8}
{"SMILES": "NCCOCC(=O)N1CCC[C@H](C(=O)NCc2nc(-c3ccc(C(F)(F)F)cc3)cs2)C1", "test": "metabolic stability", "test system": "male Sprague-Dawley rat, hepatocytes", "conditions": "0.5 µM", "quantity": "scaled CLint", "result": "< 4.2 mL/min/kg"}
{"SMILES": "C[C@@H](Oc1ccc(S(C)(=O)=O)cc1C(=O)N1C[C@@H]2C[C@]2(c2cc(C(F)(F)F)on2)C1)C(F)(F)F", "test system": "human, plasma", "conditions": "oral, 10 mg, single dose, fasted", "quantity": "CL/F", "result": "82.9 mL/min"}
{"SMILES": "CCS(=O)(=O)N1CCC2(CC1)NC(=O)N(c1ccc(F)c(C(F)(F)F)c1)C2=O", "test": "HPLC", "conditions": "pH 7.4", "quantity": "chromatographic logD", "result": 3.1}
